How the values were obtained:
Rattus norvegicus [1] = experiment: Antiinflammatory activity against carrageenan-induced paw edema in Wister albino rat at 50 mg/kg, ip administered 1 hr before inflammation induction assessed after 4 hrs; type: functional; conditions: route intraperitoneal
Outline: (§1)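 Wistar albino rats of either sex (pregnant females excluded), 160–190 g, 6 per group, kept at 22 °C on a 12 h light/dark cycle. Agent in DMSO given i.p. 1 h before 0.1 ml of 1% carrageenan in saline was injected subcutaneously into the right hind paw. Controls got DMSO. Oedema was paw volume by plethysmometer minus initial volume. Values are % inhibition = (Vc−Vt)/Vc×100; means ± SE, one-way ANOVA with LSD, p<0.05.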

Rattus norvegicus [2] = experiment: Antiinflammatory activity against carrageenan-induced paw edema in Wister albino rat at 50 mg/kg, ip administered 1 hr before inflammation induction assessed after 4 hrs relative to indomethacin; type: functional; conditions: route intraperitoneal
Outline: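 Same rat carrageenan paw oedema protocol: i.p. dosing in DMSO 1 h before carrageenan, with paw volume read by plethysmometer at 4 h. Potency is the % oedema inhibition of the test group divided by that of the indomethacin (10 mg/kg i.p.) group.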

Rattus norvegicus [3] = experiment: Antiinflammatory activity against carrageenan-induced paw edema in Wister albino rat at 50 mg/kg, ip administered 1 hr before inflammation induction assessed after 1 hr; type: functional; conditions: route intraperitoneal; outline: as §1
Rattus norvegicus [4] = experiment: Antiinflammatory activity against carrageenan-induced paw edema in Wister albino rat at 50 mg/kg, ip administered 1 hr before inflammation induction assessed after 2 hrs; type: functional; conditions: route intraperitoneal; outline: as §1
Rattus norvegicus [5] = experiment: Antiinflammatory activity against carrageenan-induced paw edema in Wister albino rat at 50 mg/kg, ip administered 1 hr before inflammation induction assessed after 3 hrs; type: functional; conditions: route intraperitoneal; outline: as §1
Mus musculus [6] = experiment: Toxicity in albino mouse at 500 mg/kg, ip assessed as mortality after 24 hrs by LD50 standard method; type: organism-based; design: dose 500 mg/kg, route intraperitoneal; conditions: in vivo
Outline: (§2)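 Albino mice, 20-25 g, 9 groups of 6; test agents dissolved in DMSO and given intraperitoneally at 500, 750 and 1000 mg/kg body weight; controls received DMSO only. Toxic symptoms, mortality and postmortem findings recorded 24 h after administration; LD50 computed by formula from largest dose killing all animals, mean dead between successive groups, dose factor and group size.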

Mus musculus [7] = experiment: Toxicity in albino mouse at 750 mg/kg, ip assessed as mortality after 24 hrs by LD50 standard method; type: organism-based; design: dose 750 mg/kg, route intraperitoneal; conditions: in vivo; outline: as §2
Mus musculus [8] = experiment: Toxicity in albino mouse at 1000 mg/kg, ip assessed as mortality after 24 hrs by LD50 standard method; type: organism-based; design: dose 1000 mg/kg, route intraperitoneal; conditions: in vivo; outline: as §2
Rattus norvegicus [9] = experiment: Antiinflammatory activity against carrageenan-induced paw edema in Wister albino rat at 10 mg/kg, ip administered 1 hr before inflammation induction assessed after 4 hrs; type: functional; conditions: route intraperitoneal; outline: as §1
Rattus norvegicus [10] = experiment: Antiinflammatory activity against carrageenan-induced paw edema in Wister albino rat at 10 mg/kg, ip administered 1 hr before inflammation induction assessed after 1 hr; type: functional; conditions: route intraperitoneal; outline: as §1
Rattus norvegicus [11] = experiment: Antiinflammatory activity against carrageenan-induced paw edema in Wister albino rat at 10 mg/kg, ip administered 1 hr before inflammation induction assessed after 2 hrs; type: functional; conditions: route intraperitoneal; outline: as §1
Rattus norvegicus [12] = experiment: Antiinflammatory activity against carrageenan-induced paw edema in Wister albino rat at 10 mg/kg, ip administered 1 hr before inflammation induction assessed after 3 hrs; type: functional; conditions: route intraperitoneal; outline: as §1

Compound	inhibition in vivo at 50 mg/kg (Rattus norvegicus [1])	Ratio (Rattus norvegicus [2])	other results
S=C(Nc1ccccc1)Nc1ccccc1SCCCSc1ccccc1NC(=S)Nc1ccccc1	38%	0.66	
O=C1Nc2ccc(cc2)NC(=O)Nc2ccccc2SCCCSc2ccccc2N1	48.9%	0.85	inhibition in vivo at 50 mg/kg (Rattus norvegicus [3]): 45.4%; inhibition in vivo at 50 mg/kg (Rattus norvegicus [4]): 44%; inhibition in vivo at 50 mg/kg (Rattus norvegicus [5]): 46.6%; Activity (Mus musculus [6]): Non-toxic; Activity (Mus musculus [7]): Non-toxic; Activity (Mus musculus [8]): Non-toxic
O=C(Nc1ccc(Cl)c(Cl)c1)Nc1ccccc1SCCCSc1ccccc1NC(=O)Nc1ccc(Cl)c(Cl)c1	28.3%	0.49	
COc1ccc(NC(=O)Nc2ccccc2SCCSc2ccccc2NC(=O)Nc2ccc(OC)cc2)cc1	51.9%	0.9	inhibition in vivo at 50 mg/kg (Rattus norvegicus [3]): 35.2%; inhibition in vivo at 50 mg/kg (Rattus norvegicus [4]): 38.4%; inhibition in vivo at 50 mg/kg (Rattus norvegicus [5]): 39.2%; Activity (Mus musculus [6]): Non-toxic; Activity (Mus musculus [7]): Non-toxic; Activity (Mus musculus [8]): Non-toxic
COc1ccc(NC(=O)Nc2ccccc2SCCCSc2ccccc2NC(=O)Nc2ccc(OC)cc2)cc1	35%	0.61	
CCNC(=O)Nc1ccccc1SCCSc1ccccc1NC(=O)NCC	33.1%	0.57	
S=C(Nc1ccccc1)Nc1ccccc1SCCSc1ccccc1NC(=S)Nc1ccccc1	43.3%	0.75	
O=C(Nc1ccccc1)Nc1ccccc1SCCSc1ccccc1NC(=O)Nc1ccccc1	32.8%	0.57	
O=C(Nc1ccccc1)Nc1ccccc1SCCCSc1ccccc1NC(=O)Nc1ccccc1	29.6%	0.51	
O=C1Nc2ccc(cc2)NC(=O)Nc2ccccc2SCCSc2ccccc2N1	34.9%	0.61	
O=C(Nc1ccc(Cl)c(Cl)c1)Nc1ccccc1SCCSc1ccccc1NC(=O)Nc1ccc(Cl)c(Cl)c1	7.1%	0.12	
CCNC(=O)Nc1ccccc1SCCCSc1ccccc1NC(=O)NCC	42.1%	0.73	
COc1ccc2c(c1)c(CC(=O)O)c(C)n2C(=O)c1ccc(Cl)cc1 [INDOMETHACIN]			inhibition in vivo at 10 mg/kg (Rattus norvegicus [9]): 57.6%; inhibition in vivo at 10 mg/kg (Rattus norvegicus [10]): 50.5%; inhibition in vivo at 10 mg/kg (Rattus norvegicus [11]): 48.2%; inhibition in vivo at 10 mg/kg (Rattus norvegicus [12]): 50.1%

Reference: ChEMBL document CHEMBL1158179, “Facile synthesis of dithiatetraaza-macrocycles of potential anti-inflammatory activity” (Eur J Med Chem, 2008)
